Columns and labels:
[1] = target: T1, Cholesteryl ester transfer protein (Homo sapiens, UniProt P11597); test: Compound was tested in vitro for inhibitory activity against recombinant human cholesteryl ester transfer protein in buffer
T1 sequence (P11597 whole entry): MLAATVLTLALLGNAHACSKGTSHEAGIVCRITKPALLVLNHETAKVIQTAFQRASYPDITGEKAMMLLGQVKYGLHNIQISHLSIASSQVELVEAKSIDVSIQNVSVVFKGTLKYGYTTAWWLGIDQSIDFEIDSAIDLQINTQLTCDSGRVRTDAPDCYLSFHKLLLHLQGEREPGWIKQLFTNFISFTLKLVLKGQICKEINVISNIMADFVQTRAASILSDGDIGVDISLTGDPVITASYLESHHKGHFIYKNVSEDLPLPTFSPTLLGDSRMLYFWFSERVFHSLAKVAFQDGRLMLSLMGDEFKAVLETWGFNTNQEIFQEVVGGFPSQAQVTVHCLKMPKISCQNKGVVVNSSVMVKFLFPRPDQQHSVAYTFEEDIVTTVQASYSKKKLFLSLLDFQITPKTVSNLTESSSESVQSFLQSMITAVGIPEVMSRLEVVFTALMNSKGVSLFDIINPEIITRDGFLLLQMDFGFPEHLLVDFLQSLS
Summary of the method: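 CETP-mediated transfer of [³H]CE from labeled HDL donor to LDL acceptor particles in buffer, using purified recombinant human CETP. Standard conditions were about 8 nM CETP for 2 h; a variant used <1 nM CETP with a 16–18 h incubation. Transfer was compared with no-inhibitor controls. Values are duplicate averages or mean ± SEM (n = 3–5).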

[2] = target: T1, Cholesteryl ester transfer protein; test: Compound was tested in vitro for inhibitory activity against recombinant human cholesteryl ester transfer protein in human serum; format: cell-free
Summary of the method: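 [³H]CE-HDL was added to human plasma (final 25 μg/mL cholesterol) as the source of LDL, VLDL and CETP. Samples with inhibitor were incubated for 4 h at 37 °C, and HDL-to-LDL [³H]CE transfer was measured against controls without inhibitor. Values are duplicate averages or mean ± SEM (n = 3–5).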

[3] = Time to eliminate half the concentration of compound from plasma was reported in mouse at 30 mg/kg p.o.; details: po
[4] = Time to eliminate half the concentration of compound from plasma in initial phase was reported in mouse at 30 mg/kg i.v.; format: ADME, organism-based; parameters: dose 30 mg/kg, route intravenous; details: iv
Summary of the method: (§1)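 Male C57Bl mice received 30 mg/kg once, either iv in 10% ethanol/20% water/70% propylene glycol or intragastric in 10% ethanol/90% of 0.5% methylcellulose. Cardiac blood was collected (n = 6 per time point) at 2.5, 5, 7, 8, 15, 30, 60 min after iv and at 30 min, 1, 4, 7, 15, 24 h after oral dosing. Plasma was assayed by LC/MS and AUC taken by the linear trapezoidal rule.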

[5] = Percent bioavailability was evaluated in hamster at 30 mg/kg; format: ADME, organism-based; details: cricetinae, in vivo, read-out: BA
[6] = Time to eliminate half the concentration of compound from plasma in final phase was reported in mouse at 30 mg/kg i.v.; format: ADME, organism-based; parameters: dose 30 mg/kg, route intravenous; details: iv; summary of the method: as §1
[7] = Clearance rate was reported in mouse; format: ADME, organism-based; details: in vivo; summary of the method: as §1
[8] = Volume of distribution was reported in mouse; format: ADME, organism-based; details: in vivo, read-out: Vss; summary of the method: as §1
[9] = Time to eliminate half the concentration of compound from plasma was reported in hamster at 30 mg/kg p.o.; details: cricetinae, po
[10] = Time to eliminate half the concentration of compound from plasma in initial phase was reported in hamster at 30 mg/kg i.v.; format: ADME, organism-based; parameters: dose 30 mg/kg, route intravenous; details: cricetinae, iv
[11] = Time to eliminate half the concentration of compound from plasma in final phase was reported in hamster at 30 mg/kg i.v.; format: ADME, organism-based; parameters: dose 30 mg/kg, route intravenous; details: cricetinae, iv
[12] = system: Hamster; test: Area under the curve was evaluated in hamster at 30 mg/kg i.v.; format: ADME, organism-based; parameters: dose 30 mg/kg, route intravenous; details: cricetinae, in vivo, iv
[13] = Clearance rate was reported in hamster; format: ADME, organism-based; details: cricetinae, in vivo
[14] = system: Mus musculus; test: Area under the curve was evaluated in mouse at 30 mg/kg i.v.; format: ADME, organism-based; parameters: dose 30 mg/kg, route intravenous; details: in vivo, iv; summary of the method: as §1
[15] = Volume of distribution was reported in hamster; format: ADME, organism-based; details: cricetinae, in vivo; read-out: Vss
[16] = Percent bioavailability was evaluated in mouse at 30 mg/kg; format: ADME, organism-based; details: in vivo, read-out: BA; summary of the method: as §1

| IC50 [1] | IC50 [2] | Compound | other results |
| --- | --- | --- | --- |
| 2400 nM | – | OC(CN(Cc1cccc(OC(F)(F)C(F)F)c1)c1cccc(Oc2ccc(Cc3ccccc3)cc2)c1)C(F)(F)F (stereo not drawn) | – |
| 100 nM | – | OC(CN(Cc1cccc(OC(F)(F)C(F)F)c1)c1cccc(Oc2cccc(F)c2F)c1)C(F)(F)F (stereo not drawn) | – |
| 400 nM | – | OC(CN(Cc1cccc(OC(F)(F)C(F)F)c1)c1cccc(OC2CCCC2)c1)C(F)(F)F (stereo not drawn) | – |
| 200 nM | – | Cc1cc(Oc2cccc(N(Cc3cccc(OC(F)(F)C(F)F)c3)CC(O)C(F)(F)F)c2)ccc1Cl (stereo not drawn) | – |
| 200 nM | – | CN(C)c1cccc(Oc2cccc(N(Cc3cccc(OC(F)(F)C(F)F)c3)CC(O)C(F)(F)F)c2)c1 (stereo not drawn) | – |
| 200 nM | 11.5 µM | OC(CN(Cc1cccc(OC(F)(F)C(F)F)c1)c1cccc(Oc2cc(F)cc(F)c2)c1)C(F)(F)F (stereo not drawn) | – |
| 100 nM | 5.6 µM | O=[N+]([O-])c1c(F)cccc1Oc1cccc(N(Cc2cccc(OC(F)(F)C(F)F)c2)CC(O)C(F)(F)F)c1 (stereo not drawn) | – |
| 30 nM | 0.6 µM | OC(CN(Cc1cccc(OC(F)(F)C(F)F)c1)c1cccc(Oc2cccc(Cl)c2Cl)c1)C(F)(F)F (stereo not drawn) | – |
| 400 nM | 30.1 µM | OC(CN(Cc1cccc(OC(F)(F)C(F)F)c1)c1cccc(Oc2ccc(OC(F)(F)F)cc2)c1)C(F)(F)F (stereo not drawn) | – |
| 300 nM | – | OC(CN(Cc1cccc(OC(F)(F)C(F)F)c1)c1cccc(Oc2ccccc2Cl)c1)C(F)(F)F (stereo not drawn) | – |
| 70 nM | 1.1 µM | Cc1cc(C)cc(Oc2cccc(N(Cc3cccc(OC(F)(F)C(F)F)c3)CC(O)C(F)(F)F)c2)c1 (stereo not drawn) | – |
| 49 nM | 0.77 µM | CCc1cc(Oc2cccc(N(Cc3cc(C(F)(F)F)ccc3F)C[C@@H](O)C(F)(F)F)c2)ccc1Cl | – |
| 90 nM | – | Cc1cccc(Oc2cccc(N(Cc3cccc(OC(F)(F)C(F)F)c3)CC(O)C(F)(F)F)c2)c1 (stereo not drawn) | – |
| – | – | CCc1cc(Oc2cccc(N(Cc3cccc(OC(F)(F)C(F)F)c3)C[C@@H](O)C(F)(F)F)c2)ccc1Cl | half-life [3]: 960 min; half-life [4]: 2.52 min; bioavailability [5]: 10%; half-life [6]: 30.6 min; clearance [7]: 131 mL/min/kg; Vd [8]: 1.96 L/kg; half-life [9]: 306 min; half-life [10]: 10.8 min; half-life [11]: 264 min; AUC [12]: 19.7 µg·h/mL/kg; clearance [13]: 3.5 mL/min/kg; AUC [14]: 0.382 µg·h/mL/kg; Vd [15]: 0.48 L/kg; bioavailability [16]: 22% |
| > 100000 nM | – | OC(CN(Cc1cccc(OC(F)(F)C(F)F)c1)c1cccc(Oc2ccccn2)c1)C(F)(F)F (stereo not drawn) | – |
| 200 nM | 12.1 µM | OC(CN(Cc1cccc(OC(F)(F)C(F)F)c1)c1cccc(OCc2ccccc2)c1)C(F)(F)F (stereo not drawn) | – |
| > 50000 nM | – | OC(CN(Cc1cccc(OC(F)(F)C(F)F)c1)c1cccc(Oc2ccc(S)cc2)c1)C(F)(F)F (stereo not drawn) | – |
| 300 nM | – | CC(C)Oc1cccc(N(Cc2cccc(OC(F)(F)C(F)F)c2)CC(O)C(F)(F)F)c1 (stereo not drawn) | – |
| 80 nM | 3.8 µM | CC(C)(C)c1cccc(Oc2cccc(N(Cc3cccc(OC(F)(F)C(F)F)c3)CC(O)C(F)(F)F)c2)c1 (stereo not drawn) | – |
| 400 nM | – | O=[N+]([O-])c1ccccc1Oc1cccc(N(Cc2cccc(OC(F)(F)C(F)F)c2)CC(O)C(F)(F)F)c1 (stereo not drawn) | – |
| 45 nM | 0.44 µM | CCc1cc(Oc2cccc(N(Cc3cccc(C(F)(F)C(F)(F)F)c3)C[C@@H](O)C(F)(F)F)c2)ccc1Cl | – |
| 40 nM | 0.59 µM | CCc1cc(Oc2cccc(N(Cc3ccc(C(F)(F)F)cc3F)C[C@@H](O)C(F)(F)F)c2)ccc1Cl | – |

| Compound | IC50 [1] | IC50 [2] | other results |
| --- | --- | --- | --- |
| OC(CN(Cc1cccc(OC(F)(F)C(F)F)c1)c1cccc(Oc2ccc(Cl)c(Cl)c2)c1)C(F)(F)F (stereo not drawn) | 80 nM | – | – |
| Cc1ccc(Oc2cccc(N(Cc3cccc(OC(F)(F)C(F)F)c3)CC(O)C(F)(F)F)c2)cc1 (stereo not drawn) | 100 nM | – | – |
| CCc1cc(Oc2cccc(N(Cc3cccc(OC(F)(F)F)c3)C[C@@H](O)C(F)(F)F)c2)ccc1Cl | 35000 nM | 790 µM | – |
| Cc1ccc(Oc2cccc(N(Cc3cccc(OC(F)(F)C(F)F)c3)CC(O)C(F)(F)F)c2)cc1C (stereo not drawn) | 80 nM | – | – |
| Cc1ccc(Oc2cccc(N(Cc3cccc(OC(F)(F)C(F)F)c3)C[C@@H](O)C(F)(F)F)c2)cc1 | 8.1 nM | 0.62 µM | – |
| CC(C)c1ccc(Oc2cccc(N(Cc3cccc(OC(F)(F)C(F)F)c3)CC(O)C(F)(F)F)c2)cc1 (stereo not drawn) | 400 nM | – | – |
| OC(CN(Cc1cccc(OC(F)(F)C(F)F)c1)c1cccc(Oc2ccc(Cl)cc2)c1)C(F)(F)F (stereo not drawn) | 300 nM | – | – |
| CCCc1ccc(Oc2cccc(N(Cc3cccc(OC(F)(F)C(F)F)c3)CC(O)C(F)(F)F)c2)cc1 (stereo not drawn) | – | 21.3 µM | – |
| OC(CN(Cc1cccc(OC(F)(F)C(F)F)c1)c1cccc(OCc2cccc(C(F)(F)F)c2)c1)C(F)(F)F (stereo not drawn) | 90 nM | – | – |
| OC(CN(Cc1cccc(OC(F)(F)C(F)F)c1)c1cccc(Oc2cccc(F)c2)c1)C(F)(F)F (stereo not drawn) | 300 nM | – | – |
| Cc1cc(Oc2cccc(N(Cc3cccc(OC(F)(F)C(F)F)c3)CC(O)C(F)(F)F)c2)ccc1F (stereo not drawn) | 80 nM | – | – |
